Data from publication PMC3580944 (Journal of medicinal chemistry, 2011).
pEC50: −log10 of the molar value. Entries after “also recorded” stand apart in the source; their conditions may differ. Like-named read-outs stand apart in the source and are kept apart here. Marks after values point to notes of the source that are not given here.

Key:
Torpedo nACh receptor [1] = biological target: T1, Torpedo nACh receptor (Tetronarce californica, UniProt P02710+P02712+P02714+P02718); assay: Photoincorporation of [3H]6 into nACh receptor-rich Torpedo membranes; assay type: binding; conditions: for effect on nACh receptor subunit photolabeling by [3H]6: absence of agonist (resting state), 100 μM drug
Outline: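 Electric-organ membranes were held at 2 mg protein/mL in Torpedo saline (pH 7.0) with 1 mM oxidized glutathione. Aliquots (160 pmol ACh sites) were equilibrated 30 min with 1.7 μM tritiated test compound (12 Ci/mmol), alone or with 100 μM tetracaine, 100 μM phencyclidine, 300 μM parent anesthetic and/or 1 mM carbamylcholine. Samples were UV-irradiated (365 nm) on ice for 30 min, then run on SDS-PAGE. Read-outs were fluorography (2 weeks) and scintillation counting of excised subunit bands.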

Xenopus laevis tadpoles [2] = conditions: read-out: General Anesthesia LoRR EC50, cited from earlier work
GABAA receptor = conditions: cited from earlier work
[3] = pure propofol in water; cited from earlier work
Torpedo nACh receptor [4] = biological target: T1, Torpedo nACh receptor; assay: Inhibition of ACh-elicited currents of Torpedo nACh receptors in Xenopus oocytes; assay type: cell-based; conditions: 10 μM ACh (~EC20)
Outline: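 Two-electrode voltage clamp at room temperature on Xenopus oocytes. Oocytes were injected with ~25 ng Torpedo subunit cRNA at 2α:1β:1γ:1δ, clamped at −50 mV and perfused with ND96 (pH 7.5) at ~2 mL/min. 10 μM ACh was applied, then ACh plus rising test compound (10 mM DMSO stock diluted in ND96). Applications lasted 15–20 s with ~3 min washes. Currents were normalized to ACh alone and fit to a logistic equation; 3 oocytes.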

[5] = biological target: human α1β2γ2L GABAA receptor (Homo sapiens, UniProt P14867+P18507+P47870); assay: Two electrode voltage clamp of GABAA receptor currents in Xenopus oocytes; assay type: cell-based; conditions: for Imax of GABA current enhancement / nH of GABA current enhancement: 3 μM GABA (~EC5); for nH of GABA concentration response curve in the presence of drug: 6 μM 6; for nH of GABA concentration response curve in the presence of drug / Shift in GABA dose response curve to the left: 4.4 μM propofol; for Shift in GABA dose response curve to the left: twice the tadpole anesthesia EC50: 6 μM 6
[6] = biological target: α1β3γ2 GABAA receptors (agonist site) (Homo sapiens, UniProt P14867+P18507+P28472); assay: Modulation of [3H]muscimol binding to GABAA receptor membranes from HEK293 cells
[7] = biological target: α1β3γ2 GABAA receptors (benzodiazepine site) (Homo sapiens, UniProt P14867+P18507+P28472); assay type: binding; conditions: for Enhancement of specific [3H]flunitrazepam binding: maximal effect; for effect on [3H]flunitrazepam binding above 40 μM: above 40 μM up to 400 μM
[8] = Octanol/water partition coefficient by HPLC; assay type: physicochemical; conditions: estimated by HPLC of both phases
Xenopus laevis tadpoles [9] = assay: General anesthetic potency, loss of righting reflexes; assay type: in vivo; conditions: recovery in fresh solution overnight
[10] = Stability in aqueous buffer at 4°C; assay type: physicochemical; conditions: 0.01M Tris/HCl pH 7.4, concentration close to saturation
Outline: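 Excess test compound was stirred 24 h in 0.01 M Tris/HCl, pH 7.4, and centrifuged at 10,000g to give a near-saturated solution. This was stored at 4°C and monitored over time by reverse-phase HPLC (acetonitrile elution).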

[11] = added to carbamylcholine-treated samples

T1 sequence (P02710 25-461): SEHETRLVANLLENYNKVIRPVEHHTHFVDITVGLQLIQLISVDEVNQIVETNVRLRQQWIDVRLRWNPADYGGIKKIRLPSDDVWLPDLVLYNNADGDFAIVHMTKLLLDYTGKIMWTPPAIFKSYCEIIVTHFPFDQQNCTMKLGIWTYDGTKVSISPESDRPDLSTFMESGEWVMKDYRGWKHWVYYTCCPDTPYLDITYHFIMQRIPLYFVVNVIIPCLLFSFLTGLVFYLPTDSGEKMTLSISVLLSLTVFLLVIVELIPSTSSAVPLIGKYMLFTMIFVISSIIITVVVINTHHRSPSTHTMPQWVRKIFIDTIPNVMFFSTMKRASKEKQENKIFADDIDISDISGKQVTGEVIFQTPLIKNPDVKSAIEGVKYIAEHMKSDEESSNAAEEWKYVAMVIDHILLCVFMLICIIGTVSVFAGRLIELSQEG
T1 sequence (P02712 25-493): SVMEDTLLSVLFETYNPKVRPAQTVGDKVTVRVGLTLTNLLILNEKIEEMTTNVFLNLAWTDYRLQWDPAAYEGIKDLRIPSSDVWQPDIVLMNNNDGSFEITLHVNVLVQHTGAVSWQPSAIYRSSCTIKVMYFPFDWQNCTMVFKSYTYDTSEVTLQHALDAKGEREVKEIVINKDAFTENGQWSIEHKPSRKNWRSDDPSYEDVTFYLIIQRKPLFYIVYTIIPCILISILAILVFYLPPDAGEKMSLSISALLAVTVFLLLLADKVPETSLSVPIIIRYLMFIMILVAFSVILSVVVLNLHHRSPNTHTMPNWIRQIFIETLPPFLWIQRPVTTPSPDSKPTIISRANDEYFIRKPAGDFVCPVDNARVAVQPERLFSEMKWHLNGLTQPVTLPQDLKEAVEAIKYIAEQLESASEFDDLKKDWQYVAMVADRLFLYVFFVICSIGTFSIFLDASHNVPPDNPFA
T1 sequence (P02714 18-506): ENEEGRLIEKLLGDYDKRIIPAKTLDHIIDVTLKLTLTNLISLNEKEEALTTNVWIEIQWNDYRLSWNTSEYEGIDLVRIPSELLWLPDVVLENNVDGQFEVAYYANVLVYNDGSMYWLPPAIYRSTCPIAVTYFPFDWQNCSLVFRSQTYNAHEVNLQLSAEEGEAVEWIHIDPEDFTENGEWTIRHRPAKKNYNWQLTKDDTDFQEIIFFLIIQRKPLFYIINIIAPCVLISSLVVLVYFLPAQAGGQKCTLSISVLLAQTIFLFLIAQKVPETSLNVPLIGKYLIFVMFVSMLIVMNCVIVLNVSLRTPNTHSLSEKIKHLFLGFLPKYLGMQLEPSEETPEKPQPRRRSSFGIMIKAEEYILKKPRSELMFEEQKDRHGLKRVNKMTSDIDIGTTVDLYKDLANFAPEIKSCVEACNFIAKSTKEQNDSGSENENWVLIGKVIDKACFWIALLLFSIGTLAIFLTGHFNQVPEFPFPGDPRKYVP
T1 sequence (P02718 22-522): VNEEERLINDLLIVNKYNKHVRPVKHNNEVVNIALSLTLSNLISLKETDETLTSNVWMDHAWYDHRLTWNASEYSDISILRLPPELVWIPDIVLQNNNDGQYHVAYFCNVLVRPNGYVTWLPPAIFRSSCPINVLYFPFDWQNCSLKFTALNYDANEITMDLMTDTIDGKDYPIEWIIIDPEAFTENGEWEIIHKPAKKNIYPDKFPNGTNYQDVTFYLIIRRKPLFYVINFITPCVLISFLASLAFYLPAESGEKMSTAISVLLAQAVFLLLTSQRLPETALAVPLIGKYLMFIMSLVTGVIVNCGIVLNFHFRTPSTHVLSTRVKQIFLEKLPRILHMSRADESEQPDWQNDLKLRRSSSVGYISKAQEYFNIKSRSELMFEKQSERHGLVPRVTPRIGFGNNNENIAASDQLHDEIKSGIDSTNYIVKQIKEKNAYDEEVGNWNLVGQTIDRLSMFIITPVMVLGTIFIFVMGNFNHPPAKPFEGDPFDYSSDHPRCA
human α1β2γ2L GABAA receptor, sequence (P14867 28-456): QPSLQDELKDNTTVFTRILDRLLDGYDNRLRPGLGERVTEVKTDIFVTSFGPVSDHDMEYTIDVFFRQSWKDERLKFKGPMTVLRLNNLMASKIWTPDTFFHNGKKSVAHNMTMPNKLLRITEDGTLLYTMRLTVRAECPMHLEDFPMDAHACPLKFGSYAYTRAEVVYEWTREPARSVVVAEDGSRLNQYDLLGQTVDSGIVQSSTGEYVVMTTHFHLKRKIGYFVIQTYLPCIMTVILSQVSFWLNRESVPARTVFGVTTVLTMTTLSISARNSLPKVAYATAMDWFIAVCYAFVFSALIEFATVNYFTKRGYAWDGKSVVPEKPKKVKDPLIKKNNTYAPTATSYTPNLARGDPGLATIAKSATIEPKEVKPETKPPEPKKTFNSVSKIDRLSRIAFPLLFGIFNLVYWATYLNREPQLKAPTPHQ
human α1β2γ2L GABAA receptor, sequence (P47870 25-512 limits assumed): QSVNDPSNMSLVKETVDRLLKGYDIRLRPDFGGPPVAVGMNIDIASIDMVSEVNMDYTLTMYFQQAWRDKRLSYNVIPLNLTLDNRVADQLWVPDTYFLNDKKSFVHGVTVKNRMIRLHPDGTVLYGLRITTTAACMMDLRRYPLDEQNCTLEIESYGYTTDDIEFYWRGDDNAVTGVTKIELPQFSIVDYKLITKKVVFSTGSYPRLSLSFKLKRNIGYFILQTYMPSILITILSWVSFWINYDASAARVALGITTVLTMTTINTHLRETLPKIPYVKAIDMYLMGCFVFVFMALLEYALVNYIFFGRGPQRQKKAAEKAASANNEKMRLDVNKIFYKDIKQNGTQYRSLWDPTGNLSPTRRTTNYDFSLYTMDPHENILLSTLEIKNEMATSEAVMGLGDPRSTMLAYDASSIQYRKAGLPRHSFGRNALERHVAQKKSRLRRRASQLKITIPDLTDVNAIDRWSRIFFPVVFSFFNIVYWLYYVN
human α1β2γ2L GABAA receptor, sequence (P18507 40-475): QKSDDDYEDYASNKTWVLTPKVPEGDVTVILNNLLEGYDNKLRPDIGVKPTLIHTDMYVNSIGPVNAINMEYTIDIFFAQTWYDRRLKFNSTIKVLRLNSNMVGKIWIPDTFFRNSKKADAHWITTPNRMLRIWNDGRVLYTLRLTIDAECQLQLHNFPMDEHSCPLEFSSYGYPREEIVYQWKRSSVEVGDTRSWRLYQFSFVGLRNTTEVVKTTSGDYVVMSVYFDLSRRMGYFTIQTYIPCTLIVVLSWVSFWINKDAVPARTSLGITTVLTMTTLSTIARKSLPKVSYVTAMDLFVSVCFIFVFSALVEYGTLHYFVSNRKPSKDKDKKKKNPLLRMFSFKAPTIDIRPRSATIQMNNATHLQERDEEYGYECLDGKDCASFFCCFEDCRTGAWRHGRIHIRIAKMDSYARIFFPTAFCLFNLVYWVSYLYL
α1β3γ2 GABAA receptors (benzodiazepine site), sequence (P14867 28-456): as the sequence (P14867 28-456) above
α1β3γ2 GABAA receptors (benzodiazepine site), sequence (P28472 26-473): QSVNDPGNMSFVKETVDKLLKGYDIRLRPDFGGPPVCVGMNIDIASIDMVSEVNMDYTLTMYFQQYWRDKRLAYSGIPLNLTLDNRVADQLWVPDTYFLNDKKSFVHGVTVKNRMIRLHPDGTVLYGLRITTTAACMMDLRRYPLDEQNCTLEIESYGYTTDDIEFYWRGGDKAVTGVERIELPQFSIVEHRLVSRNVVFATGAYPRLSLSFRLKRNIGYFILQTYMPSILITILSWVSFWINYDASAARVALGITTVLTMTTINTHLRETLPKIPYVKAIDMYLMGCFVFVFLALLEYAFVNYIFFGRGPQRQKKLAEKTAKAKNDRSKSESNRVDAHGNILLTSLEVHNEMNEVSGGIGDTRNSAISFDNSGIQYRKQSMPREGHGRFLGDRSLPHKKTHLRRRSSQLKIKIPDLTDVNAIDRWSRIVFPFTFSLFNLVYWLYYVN
α1β3γ2 GABAA receptors (benzodiazepine site), sequence (P18507 40-475): as the sequence (P18507 40-475) above
α1β3γ2 GABAA receptors (agonist site), sequence (P14867 28-456): as the sequence (P14867 28-456) above
α1β3γ2 GABAA receptors (agonist site), sequence (P28472 26-473): as the sequence (P28472 26-473) above
α1β3γ2 GABAA receptors (agonist site), sequence (P18507 40-475): as the sequence (P18507 40-475) above

| SMILES | effect on nACh receptor subunit photolabeling by [3H]6 (Torpedo nACh receptor [1]) | pEC50 (Xenopus laevis tadpoles [2]; ref Hall et al, 2010 [13]) | nH of ACh current inhibition (Torpedo nACh receptor [4]) | Imax of GABA current enhancement [5] [%] | nH of GABA current enhancement [5] | nH of GABA concentration response curve in the presence of drug [5] | Shift in GABA dose response curve to the left [5] | Enhancement of specific [3H]flunitrazepam binding ([7]; 1.5 nM [3H]flunitrazepam) | effect on [3H]flunitrazepam binding above 40 μM [7] | also measured |
| --- | --- | --- | --- | --- | --- | --- | --- | --- | --- | --- |
| CCCCNc1ccc(C(=O)OCCN(C)C)cc1 [tetracaine] | little effect; also recorded: no effect | – | – | – | – | – | – | – | – | – |
| CC(C)c1cc(CCCC2(C)N=N2)cc(C(C)C)c1O [[^3H]6, ^3H-2,6-Diisopropyl-4-[3-(3-methyl-3H-diazirin-3-yl)-propyl]-phenol] | – | – | – | – | – | – | – | – | – | carbamylcholine-enhanced 3H photoincorporation in nACh receptor α-subunit (Torpedo nACh receptor [1]; 1.7 μM [3H]6): 3000 cpm; fraction of nACh receptor α-subunits photolabeled (Torpedo nACh receptor [1]; 1.7 μM [3H]6, carbamylcholine-enhanced): 0.2% |
| CC(C)c1ccc(C2(C(F)(F)F)N=N2)cc1O [m-TFD-propofol, 2-isopropyl-5-[3-(trifluoromethyl)-3H-diazirin-3-yl]phenol] | – | 5.51 | – | – | – | – | – | – | – | Direct activation (GABAA receptor; m-TFD-propofol at 30 μM, ref Hall et al, 2010 [13]): no direct agonist activity |
| CC(C)c1cccc(C(C)C)c1O [propofol, 2,6-diisopropylphenol] | – | 5.55 | 0.8 ± 0.1 | 16 ± 3 | 1.7 ± 1.2 | 1.1 ± 0.3 | 11 ^a fold | ~ 200% | caused a rapid decrease in binding | pEC50 (Xenopus laevis tadpoles [2]; ref Krasowski et al, 2001 [2]): 5.72; saturated concentration in water [3]: 1 ± 0.02 mM; additional increase of [3H]6 photoincorporation (Torpedo nACh receptor [1]; [11]): ~ 20%; Direct activation, current as % of maximal GABA response ([5]; absence of GABA): 30–50%; Enhancement of [3H]muscimol binding ([6]; 3 nM [3H]muscimol): 2.4x ^a; effect on [3H]muscimol binding above 30 μM ([6]; above 30 μM): caused a sharp decrease in binding; Direct activation, currents as % of the maximal GABA response (GABAA receptor; propofol alone): 30 – 70%; Direct activation (GABAA receptor; ref Krasowski et al, 2001 [2]): 67%; Enhancement of [3H]flunitrazepam binding ([7]; 1.5 nM [3H]flunitrazepam): 2x ^a |
| CC(C)c1cc(CCCC2(C)N=N2)cc(C(C)C)c1O [Compound 6, 2,6-Diisopropyl-4-[3-(3-methyl-3H-diazirin-3-yl)-propyl]-phenol] | – | – | 0.9 ± 0.2 | 22 ± 6 | 1.4 ± 1.3 | 0.9 ± 0.2 | 9 ^a fold | ~ 150% | caused no further change | octanol/water partition coefficient [8]: 15,600 ± 1200; reversibility of anesthesia (Xenopus laevis tadpoles [9]): reversible; time stable in buffer [10]: at least 2.5 days; pEC50 [6]: ~6.30; pEC50 [7]: ~6.30 |
| c1ccc(C2(N3CCCCC3)CCCCC2)cc1 [phencyclidine] | little effect | – | – | – | – | – | – | – | – | additional decrease of [3H]6 photoincorporation (Torpedo nACh receptor [1]; [11]): ~ 20% |
